Assay outcomes from PubChem BioAssay.
NPY-Y1 PAM-ag – NPY-Y1 receptor potentiators or agonists, primary screen, cell-based. activation, % at 3.6 µM. 220,000 tested, 0.37% active. NPY-Y1 expressing cells, potentiator/agonist activation. AID 1304, 2008; in the data active = activation above about 33%, passing the limit was not always enough;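 also: cells stimulated with NPY at EC10 then isoproterenol at EC100; 0% = low agonist plus stimulus and 100% = saturating agonist plus stimulus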
NPY-Y1 antag – NPY-Y1 receptor antagonists, primary screen, cell-based; Neuropeptide Y receptor type 1 (Homo sapiens), P25929; HEK293-CNG Y1 cells, membrane potential fluorescence; NPY at EC95, then isoproterenol; inhibition, % at 3.6 µM; 200,000 tested, 1% active; AID 1040, 2008;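 active = inhibition above the campaign mean inhibition of all tested compounds plus 3 SD, cut at about 20% in these data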;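 also: 0% = DMSO wells given NPY plus isoproterenol and 100% = isoproterenol alone without NPY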
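Test system – HEK293 Y1/CNG channel cell line · Also added – NPY agonist 25 nM, then isoproterenol 1 µM plus Ro 20-1724 25 µM · Compound dosing – one concentration, 3.6 µM, in 0.4% DMSO · Schedule – compound incubation 1 h at room temperature, readout 45 min post-stimulation · Technique – fluorescence, membrane potential probe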
NPY Y2 blocker – NPY-Y2 receptor antagonists, primary screen, cell-based | AID 793, 2007 | NPY-Y2 expressing cells, antagonist mode | inhibition, % at 2.7 µM | 140,000 tested, 0.99% active | Neuropeptide Y receptor type 2 (Homo sapiens), P49146; in the data active = inhibition above about 17%;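 also: 0% = vehicle with agonist challenge and 100% = reference antagonist with challenge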
Target sequence (P49146 whole entry, looked up): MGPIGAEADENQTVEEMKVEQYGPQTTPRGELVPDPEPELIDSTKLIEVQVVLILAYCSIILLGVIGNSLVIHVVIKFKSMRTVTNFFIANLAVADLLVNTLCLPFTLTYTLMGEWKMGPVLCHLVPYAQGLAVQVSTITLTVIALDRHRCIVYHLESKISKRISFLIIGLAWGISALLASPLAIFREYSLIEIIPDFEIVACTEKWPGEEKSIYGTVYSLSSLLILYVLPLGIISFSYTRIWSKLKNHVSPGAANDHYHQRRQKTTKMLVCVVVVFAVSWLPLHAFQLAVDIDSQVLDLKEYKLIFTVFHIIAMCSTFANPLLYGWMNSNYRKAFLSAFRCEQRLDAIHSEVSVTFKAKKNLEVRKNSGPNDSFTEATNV
NPY2 pot ag – NPY-Y2 potentiators or agonists, primary screen, cell-based; 220,000 tested, 0.45% active; Neuropeptide Y receptor type 2 (Homo sapiens), P49146; cells expressing NPY-Y2, potentiator/agonist read-out; activation, % at 3.6 µM; in the data active = activation above about 27%;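 also: cells stimulated with NPY near EC25 plus isoproterenol at EC100; 0% = vehicle plus submaximal agonist and 100% = vehicle plus saturating agonist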
NPY1 antag ctr – NPY-Y1 receptor antagonists, selectivity check, counter-screen for NPY-Y2 antagonist project, cell-based; AID 1256, 2008; 710 tested, 19% active; shares compounds with NPY Y2 blocker; inhibition, % at 3.6 µM; cell-based NPY-Y1 antagonism counterscreen; in the data active = inhibition above about 20%;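 also: cells challenged with NPY then isoproterenol with cAMP sensed through a CNG channel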
NPY-Y2 ant conf – NPY-Y2 receptor antagonists, retest of hits, confirmation, HEK293-CNG cells, membrane potential fluorescence, triplicate. inhibition, % at 2.8 µM. HEK293 NPY-Y2 CNG channel. AID 1257, 2008. shares compounds with NPY Y2 blocker. 710 tested, 32% active;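 active = mean inhibition of triplicate wells above the hit cutoff set in the primary screen, cut at about 17% in these data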;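 also: 0% = DMSO with NPY challenge and 100% = BIIE0246 high control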
Starred values were filed as active, the others as inactive; / = no result shown. A selection: hits, their analogues and other compounds. The true share with any hit is near 1.8%.

SMILES	NPY-Y1 PAM-ag	NPY-Y1 antag	NPY Y2 blocker	NPY2 pot ag	NPY1 antag ctr	NPY-Y2 ant conf
CCN(CC)CCCN1C(=O)c2oc3ccccc3c(=O)c2C1c1cccc(OC)c1OC (stereo not given)	-7	-2	19*	-3	0	3
CC1(C)Cc2ccccc2-c2nnc(SCc3ccccc3)n21	-40	10	17*	-8	6	3
Cc1cc2ncn(C(=O)c3c(-c4ccccc4)noc3C)c2cc1C	-5	8	20*	-2	9	9
Nc1ccc(C(=O)OCC(=O)Nc2ccc([N+](=O)[O-])cc2C(F)(F)F)cc1	-12	9	1	-3	/	/
CCN(CC)S(=O)(=O)c1ccc(C(=O)Oc2cc(C)[nH]c(=O)c2[N+](=O)[O-])cc1	6	-1	/	-3	/	/
CC1=CC(C)(C)N(S(=O)(=O)c2ccc(C)cc2)c2cc(C)ccc21	-32	13	16	9	/	/
CC(OC(=O)c1ccc2c(c1)C(=O)N(Cc1ccncc1)C2=O)C(=O)Nc1cccc(Cl)c1Cl (stereo not given)	114*	-11	4	103*	/	/
CCCC(c1nnnn1C1CCCC1)N1CCN(c2ccccc2F)CC1 (stereo not given)	-3	14	18*	-17	18	4
O=S(=O)([N-]c1nc2ccccc2nc1-n1cc[n+](Cc2ccccc2)c1)c1ccc(Br)cc1	20	/	/	-39	/	/
C=CCn1c(COc2cccc3ccc(C)nc23)nnc1SCC(N)=O	-12	3	6	7	/	/
N#Cc1nc(-c2ccc(Cl)cc2)oc1NCc1cccc2c1OCO2	-38	12	20*	-7	21*	20*
COC(=O)c1ccc2c(=O)[nH]c(CN3c4ccccc4CC3C)nc2c1 (stereo not given)	4	2	11	7	/	/
CC1(C)Cc2c(sc(NC(=O)c3ccccc3Cl)c2C(=O)O)CO1	7	-4	/	2	/	/
O=C(c1cnccn1)N1CCc2c([nH]c3ccccc23)C1c1cccc(Cl)c1 (stereo not given)	11	6	/	11	/	/
O=C(CSCc1c(Cl)cccc1Cl)Nc1ccccc1-c1ccccc1	10	11	37*	3	12	24*
O=[N+]([O-])c1ccc(-c2csc(Nc3ccccc3)[n+]2Cc2ccccc2)cc1	-4	11	19*	12	11	9
c1ccc(C2c3[nH]c4ccccc4c3CCN2Cc2cccn2-c2ccccn2)nc1 (stereo not given)	-1	/	/	-29	/	/
CCC1=Nc2ccc(Br)cc2C(c2ccccc2)N1CC(=O)OC (stereo not given)	6	14	23*	-16	13	23*
CC(C)C(c1nnnn1Cc1ccccc1)N(Cc1ccco1)Cc1cccs1 (stereo not given)	5	-1	4	6	/	/
Cc1cccc(C)c1NC(=O)CCCSc1nnc(-c2ccc(Cl)cc2)n1-c1ccccc1	-9	2	18*	1	3	12
CC(C)(C)NC(=O)C(c1c[nH]c2ccccc12)N(C(=O)Cn1nnc(-c2ccc(F)cc2)n1)c1cccc(O)c1 (stereo not given)	32	-1	-3	17	/	/
CCC(C(=O)Nc1cccc(C(F)(F)F)c1)c1ccccc1 (stereo not given)	-7	20*	7	-14	/	/
COc1cccc2sc(N(CCCN(C)C)C(=O)c3sc4ccccc4c3Cl)nc12	-30	8	27*	-30	15	14
CC12COC3(C(=O)Nc4ccccc4)CC1CCC32C (stereo not given)	11	7	/	4	/	/
O=C1CC(=C(c2ccccc2)c2ccccc2)C(=O)N1CCCCN1CCN(c2cccc(Cl)c2)CC1	11	16	8	1	/	/
SMILES	NPY-Y1 PAM-ag	NPY-Y1 antag	NPY Y2 blocker	NPY2 pot ag	NPY1 antag ctr	NPY-Y2 ant conf
O=C(c1cc(C2CC2)on1)N1CCN(C(c2ccccc2)c2ccccc2)CC1	-6	-2	-2	5	/	/
O=C(NC(=S)Nc1ccccc1N1CCCCC1)c1ccco1	-67	8	18*	-3	12	8
CCCCOc1ccccc1NC(=O)Cn1c(-c2nonc2N)nc2ccccc21	-7	7	51*	-1	50*	93*
COc1ccc(OCC(O)CN2CCCCC2)cc1 (stereo not given)	5	-1	4	17	/	/
Clc1ccc(CSc2cc3c(nn2)-c2ccccc2CC3)cc1Cl	-50	16	20*	-24	20	36*
O=C1[C@H](CC[C@H](O)c2ccc(F)cc2)[C@@H](c2ccc(O)cc2)N1c1ccc(F)cc1	12	-9	/	10	/	/
O=C(O)CNC(=S)N(Cc1ccccc1)Cc1cccs1	-3	8	/	0	/	/
CC12CCC(C/C1=N\N=C1\NC(=O)/C(=C\c3ccc(Cl)cc3)S1)C2(C)C (stereo not given)	0	4	37*	6	44*	55*
COc1ccc(C(=O)NN(C)c2nc(-c3ccccc3)nnc2C(F)(F)F)cc1	2	5	5	-1	/	/
COc1ccc(N(CC(=O)Nc2ccc(S(=O)(=O)N3CCOCC3)cc2)S(=O)(=O)c2ccc(F)cc2)cc1	2	-7	/	5	/	/
NC(=NC(=O)c1ccccc1)N1CCN(C(c2ccccc2)c2ccccc2)CC1	30	/	/	12	/	/
CCc1nc(SCC(=O)Nc2ccc(OC)cc2[N+](=O)[O-])n[nH]1	-18	/	/	-6	/	/
Cc1nc(C(=O)Nc2cccc(Cl)c2)nn1-c1cc(OC(C)C)c(Cl)cc1Cl	-40	18	17*	-36	20*	16
Cc1ccccc1C(=O)Oc1ccc(Br)cc1C(=S)N1CCCC1	-23	7	17*	-7	14	10
O=C1CC(C(=O)Nc2ccccc2)S/C(=N\NC(=O)c2ccccc2Cl)N1 (stereo not given)	-3	-1	/	-10	/	/
O=C(CNc1ccc2c(c1)OCO2)N/N=C\c1ccccc1Cl	-42	10	40*	-9	4	9
Brc1ccc2c(c1)OCCOCCOc1cc(Br)ccc1OCCOCCOCCO2	-16	19	24*	-4	19	15
Cc1c(C(=O)Nc2nc3ccccc3[nH]2)oc2ccc(Br)cc12	-6	-1	19*	-19	12	14
Clc1ccccc1C(c1ccccc1)(c1ccccc1)n1ccnc1	-7	10	/	-17	/	/
COC(=O)COc1ccc2c(-c3cccc([N+](=O)[O-])c3)cc(=O)oc2c1	8	0	1	-6	/	/
CCCCOc1ccc(C2=NNC(=O)CC2)cc1	-40	9	22*	-10	19	39*
CC1(C)CC2CC(C)(CN2C(=O)COc2cccc3ccccc23)C1 (stereo not given)	-8	6	17*	14	5	6
Cc1cc(C)c(-n2nnnc2SCC(=O)c2cc3ccccc3o2)c(C)c1	-25	/	/	-1	/	/
CC(=O)Nc1ccc(S(=O)(=O)N2CCN(Cc3cccs3)CC2)cc1	-1	4	/	-5	/	/
